# What was measured:
# Format in all cases: functional, Mus musculus
# B16 [1] = experiment: Antitumor activity against B16 melanoma from B6 D2 F1 female mice evaluated as the number of survivors on day 5 at a dose of 1 mg/kg/day
# Outline: (§1)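 B6D2F1 female mice (C57BL/6 ♀ × DBA/2 ♂) implanted ip on day 0 with 0.5 mL of B16 tumor suspension (1 g homogenized in 9 mL 0.9% saline). Dosing ip on days 1, 5 and 9. Day-5 survivors give toxicity. Median survival of treated vs control mice gives T/C%, with ≥125% significant.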
# L1210 [2] = experiment: Antitumor activity against L1210 Lymphoid Leukemia from CDF1 female mice as Median survival time of treated mice at a dose of 1.0 mg/kg/day
# Outline: (§2)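 L1210 leukemia, 10⁵ cells ip on day 0 into CDF1 female mice (BALB/c ♀ × DBA/2 ♂). Drug in 2% methanol given ip on days 1, 5 and 9, 10 mice per group. Survivors and body weight recorded on days 1 and 5, with toxicity as survivors on day 5. Deaths followed for 30 days. T/C = treated/control median survival time, significant at ≥125%.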
# P388 [3] = experiment: Average weight change of animals between day 1 and day 5 after tumor implementation at a dose of 0.50 mg/kg/day
# Outline: (§3)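 P388 leukemia: CDF1 female mice were inoculated ip with 10⁶ cells on day 0. Treatment in 2% methanol was given ip on days 1, 5 and 9, with 10 mice per group and a larger control group. Body weight was recorded on days 1 and 5 post-implant, and the average change was reported.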
# P388 [4] = experiment: Antitumor activity against P388 Leukemia from CDF1 female mice evaluated as Median survival time of treated mice at a dose of 0.25 mg/kg/day
# Outline: (§4)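 CDF1 female mice (BALB/c × DBA/2) inoculated ip with 10⁶ P388 cells on day 0. Drug given ip in 2% methanol on days 1, 5 and 9. Ten mice per dose group, with a larger control group. Body weight and survival were recorded on days 1 and 5, with toxicity taken as survivors on day 5. Mortality was followed for 30 days to give median survival time.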
# P388 [5] = experiment: Antitumor activity against P388 Leukemia from CDF1 female mice evaluated as Median survival time of treated mice at a dose of 0.06 mg/kg/day
# Outline: (§5)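 CDF1 female mice (BALB/c ♀ × DBA/2 ♂) given 10⁶ P388 cells ip on day 0. Drug in 2% methanol given ip on days 1, 5 and 9, 10 mice per group and more controls. Toxicity is survivors on day 5, with weight change between days 1 and 5. Mortality followed 30 days. T/C% is treated over control median survival (NCI method), significant at ≥125%.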
# P388 [6] = experiment: Antitumor activity against P388 Leukemia from CDF1 female mice evaluated as Median survival time of treated mice at a dose of 0.03 mg/kg/day; outline: as §5
# P388 [7] = experiment: Average weight change of animals between day 1 and day 5 after tumor implementation at a dose of 0.03 mg/kg/day; outline: as §3
# P388 [8] = experiment: Average weight change of animals between day 1 and day 5 after tumor implementation at a dose of 0.75 mg/kg/day; outline: as §3
# B16 [9] = experiment: Antitumor activity against B16 melanoma from B6 D2 F1 female mice evaluated as the number of survivors on day 5 at a dose of 0.03 mg/kg/day (repeated ip injections, day 1-9); conditions: route intraperitoneal
# Outline: (§6)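 B16 melanoma homogenate (1 g tumor in 9 mL 0.9% saline), 0.5 mL implanted ip on day 0 in B6D2F1 female mice (C57BL/6 ♀ × DBA/2 ♂). Treatment ip once daily from day 1 to day 9. Toxicity scored as survivors on day 5. Median survival recorded and T/C computed as treated/control median survival, ≥125% significant.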
# P388 [10] = experiment: Average weight change of animals between day 1 and day 5 after tumor implementation at a dose of 0.06 mg/kg/day; outline: as §3
# P388 [11] = experiment: Antitumor activity (T/C) was evaluated from the median survival time of treated mice (T) over that of control mice (C) at a dose of 0.25 mg/kg/day; outline: as §5
# B16 [12] = experiment: Antitumor activity against B16 melanoma from B6 D2 F1 female mice(T/C) was evaluated from the median survival time of treated mice (T) over that of control mice (C) at a dose of 0.50 mg/kg/day; outline: as §1
# B16 [13] = experiment: Antitumor activity against B16 melanoma from B6 D2 F1 female mice(T/C) was evaluated from the median survival time of treated mice (T) over that of control mice (C) at a dose of 0.06 mg/kg/day; outline: as §1
# B16 [14] = experiment: Antitumor activity against B16 melanoma from B6 D2 F1 female mice as average weight change of animals between day 1 and day 5 after tumor implementation at a dose of 0.06 mg/kg/day (repeated ip injections, day 1-9); conditions: route intraperitoneal
# Outline: (§7)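 B6D2F1 female mice (C57BL/6 × DBA/2) were implanted ip on day 0 with 0.5 mL of B16 suspension (1 g tumor homogenized in 9 mL 0.9% saline). Ip treatment was given once daily, day 1 to day 9. Body weight was recorded on days 1 and 5 after implantation, and the mean change per group was reported.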
# B16 [15] = experiment: Antitumor activity against B16 melanoma from B6 D2 F1 female mice evaluated as Median survival time of treated mice at a dose of 0.50 mg/kg/day; outline: as §1
# P388 [16] = experiment: Antitumor activity against P388 Leukemia from CDF1 female mice evaluated as the number of survivors on day 5 at a dose of 0.75 mg/kg/day; outline: as §4
# B16 [17] = experiment: Antitumor activity against B16 melanoma from B6 D2 F1 female mice evaluated as Median survival time of treated mice at a dose of 0.03 mg/kg/day; outline: as §1
# B16 [18] = experiment: Antitumor activity against B16 melanoma from B6 D2 F1 female mice evaluated as Median survival time of treated mice at a dose of 0.06 mg/kg/day; outline: as §1
# B16 [19] = experiment: Antitumor activity against B16 melanoma from B6 D2 F1 female mice as average weight change of animals between day 1 and day 5 after tumor implementation at a dose of 0.25 mg/kg/day (repeated ip injections, day 1-9); conditions: route intraperitoneal; outline: as §7
# P388 [20] = experiment: Antitumor activity against P388 Leukemia from CDF1 female mice evaluated as Median survival time of treated mice at a dose of 0.75 mg/kg/day; outline: as §4
# B16 [21] = experiment: Antitumor activity against B16 melanoma from B6 D2 F1 female mice evaluated as Median survival time of treated mice at a dose of 0.06 mg/kg/day (repeated ip injections, day 1-9); conditions: route intraperitoneal; outline: as §6
# P388 [22] = experiment: Average weight change of animals between day 1 and day 5 after tumor implementation at a dose of 0.25 mg/kg/day; outline: as §3
# L1210 [23] = experiment: Antitumor activity against L1210 Lymphoid Leukemia from CDF1 female mice evaluated as the number of survivors on day 5 at a dose of 0.50 mg/kg/day; outline: as §2
# B16 [24] = experiment: Antitumor activity against B16 melanoma from B6 D2 F1 female mice evaluated as the number of survivors on day 5 at a dose of 0.03 mg/kg/day; outline: as §1
# B16 [25] = experiment: Antitumor activity against B16 melanoma from B6 D2 F1 female mice evaluated as the number of survivors on day 5 at a dose of 0.06 mg/kg/day (repeated ip injections, day 1-9); conditions: route intraperitoneal; outline: as §6
structure (smiles),measurement,setting,value
COc1ccc(C[C@H]2C(=O)O[C@H](C)[C@H](NC(=O)[C@@H](CC(C)C)N(C)C(=O)C3CCCN3C(=O)[C@@H](C)O)C(=O)NC(C(C)C)[C@H](O)CC(=O)O[C@@H](C(C)C)C(=O)[C@H](C)C(=O)N[C@@H](CC(C)C)C(=O)N3CCC[C@H]3C(=O)N2C)cc1 (stereo not given in full) [NORDIDEMNIN],Toxicity,B16 [1],1
same,"median survival time, days",L1210 [2],11.2
same,Body weight change,P388 [3],-1.2 g
same,"median survival time, days",P388 [4],15.7
same,"median survival time, days",P388 [5],13.6
same,"median survival time, days",P388 [6],12.4
same,Body weight change,P388 [7],0 g
same,Body weight change,P388 [8],-1.7 g
same,Toxicity,B16 [9],0.9
same,Body weight change,P388 [10],0.2 g
same,T/C,P388 [11],142%
same,T/C,B16 [12],147%
same,T/C,B16 [13],116%
same,Body weight change,B16 [14],-0.3 g
same,"median survival time, days",B16 [15],28
same,Toxicity,P388 [16],1
same,"median survival time, days",B16 [17],19.3
same,"median survival time, days",B16 [18],22
same,Body weight change,B16 [19],-2.1 g
same,"median survival time, days",P388 [20],19.4
same,"median survival time, days",B16 [21],27.8
same,Body weight change,P388 [22],-0.7 g
same,Toxicity,L1210 [23],1
same,Toxicity,B16 [24],1
same,Toxicity,B16 [25],1

# From ChEMBL document CHEMBL1125226, “Antineoplastic activity of didemnin congeners: nordidemnin and modified chain analogues” (1991)
